# Experimental data: PMC10339703 (Clinical and Translational Science, 2023)
# Legend:
# [1] = Plasma and urine pharmacokinetics, part I SAD study; format: in vivo, human; conditions: for CL/F / Fe0‐72h (fraction excreted in urine): geometric mean (geometric CV%)
# Summary of the method: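 Healthy adults randomized 6:2 to oral test compound or placebo (n = 8/cohort), fasted ≥10 h, no food ≥4 h postdose. Solution given as 150 mL in diluted Ora-Sweet plus 90 mL water rinse. Plasma sampled predose to 72 h. UHPLC-MS/MS with deuterated internal standard; plasma 2.5–1000 μg/L (LLOQ 2.5), urine 2–800 μg/L (LLOQ 2.0). Noncompartmental analysis; power-model ln-regression of Cmax/AUC on dose, slope with 90% CI.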
# Pro‐C3 = test: Serum PD biomarker Pro-C3; format: in vivo, human; conditions: MAD; statistically significant after a single dose but not after multiple doses
# Summary of the method: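 Oral tablets b.i.d. for 14 days (morning only day 14), 25–200 mg, in healthy adults randomized 6:2 versus placebo. Morning doses followed ≥10 h fasting; other doses came ≥1 h after a meal. Serum drawn predose and 2, 4, 6, 12 h after day 1 morning dose, day 2/7 predose, and predose to 72 h after day 14 dose. Pro-C3 measured by validated ELISA; AUEC0‑12h computed.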
smiles,measurement,setting,value
O[C@H]1CCCN[C@@H]1CCCn1cnc2c(Cl)c(Cl)ccc21 [Bersiporocin],CL/F,[1]; SAD single 100 mg capsule,156.48 (58.10) L/h
same,Fe0‐72h (fraction excreted in urine),[1]; SAD single 100 mg capsule,10.01 (45.08) %
same,CL/F,[1]; SAD single 100 mg solution,340.72 (48.72) L/h
same,Fe0‐72h (fraction excreted in urine),[1]; SAD single 100 mg solution,7.59 (32.47) %
same,CL/F,[1]; SAD single 300 mg capsule,196.59 (47.06) L/h
same,Fe0‐72h (fraction excreted in urine),[1]; SAD single 300 mg capsule,7.42 (43.31) %
same,CL/F,[1]; SAD single 500 mg tablet,213.75 (53.27) L/h
same,Fe0‐72h (fraction excreted in urine),[1]; SAD single 500 mg tablet,42.18 (180.78) %
same,CL/F,[1]; SAD single 600 mg capsule,312.07 (222.08) L/h
same,Fe0‐72h (fraction excreted in urine),[1]; SAD single 600 mg capsule,3.09 (341.55) %
same,half-life,"[1]; human, plasma, oral, t 1/2, range, SAD, enteric coated capsule",6.91 to 9.9 h
same,dose dependence of plasma concentration,[1]; single dose of enteric coated capsule,dose‐proportional manner
same,role of renal elimination,[1]; urine PK data from SAD or MAD,renal elimination was not the major clearance pathway
same,mean AUEC0‐12h for serum Pro‐C3 compared to the placebo‐treated group,Pro‐C3,lower
